# Data reported in ChEMBL document CHEMBL4304758, “Development of Peptide-Based Sirtuin Defatty-Acylase Inhibitors Identified by the Fluorescence Probe, SFP3, That Can Efficiently Measure Defatty-Acylase Activity of Sirtuin” (J Med Chem, 2019).
# Non-standard residues stand in square brackets, D forms with d. Residues, ends and D or L forms follow the SMILES beside them. *: point of attachment. Phenylacetyl(4-E-phenylazo) = O=C(Cc1ccc(/N=N/c2ccccc2)cc1)*; Lys(thiomyristoyl) = CCCCCCCCCCCCCC(=S)NCCCC[C@H](N)C(=O)O; X5 = CCN(CC)c1ccc(/N=N/c2ccc(CC(=O)*)cc2)cc1; X3 = CN(C)c1ccc(/N=N/c2ccc(CCC(=O)*)cc2)cc1; X4 = CN(C)c1ccc(/N=N/c2ccc(CC(=O)*)cc2)cc1; X2 = CN(C)c1ccc(/N=N/c2ccc(C(=O)*)cc2)cc1
# Tests used:
# [1] = molecular target: T1, NAD-dependent protein deacetylase sirtuin-2 (Homo sapiens, UniProt Q8IXJ6); experiment: Drug metabolism assessed as recombinant human SIRT2-mediated deacylation by measuring dabcyl formation at 20 uM measured up to 4 hrs in presence of NAD+ by HPLC analysis; assay type: ADME
# T1 sequence (Q8IXJ6 whole entry): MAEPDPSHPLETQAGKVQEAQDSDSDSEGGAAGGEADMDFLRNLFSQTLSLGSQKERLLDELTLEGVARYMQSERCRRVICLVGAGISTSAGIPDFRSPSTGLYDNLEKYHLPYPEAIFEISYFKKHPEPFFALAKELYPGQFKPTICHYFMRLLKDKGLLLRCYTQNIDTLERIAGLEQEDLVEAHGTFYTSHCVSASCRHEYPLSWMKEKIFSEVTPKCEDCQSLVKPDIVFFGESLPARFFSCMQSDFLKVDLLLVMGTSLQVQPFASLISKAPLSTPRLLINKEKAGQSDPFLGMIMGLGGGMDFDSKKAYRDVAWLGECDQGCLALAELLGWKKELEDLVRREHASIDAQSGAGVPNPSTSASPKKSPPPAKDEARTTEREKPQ
# Method in brief: (§1)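 Compound at 20 μM final (0.2% DMSO) with 350 nM SIRT2 and 500 μM NAD⁺ at 37 °C in buffer I: 50 mM Tris-HCl pH 8.0, 150 mM NaCl, 1 mM DTT, 0.05% Triton X-100. Aliquots taken at 0 and 4 h. Reversed-phase HPLC, TFA water/acetonitrile gradient. Detection at 510, 350 or 254 nm depending on compound.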
# [2] = molecular target: T2, NAD-dependent protein deacetylase sirtuin-3, mitochondrial (Homo sapiens, UniProt Q9NTG7); experiment: Inhibition of recombinant human SIRT3 (118 to 399 residues) defatty-acylase activity expressed in Escherichia coli using SFP3 as substrate measured at 5 mins interval for 60 mins in presence of NAD+ by fluorescence assay
# T2 sequence (Q9NTG7 whole entry): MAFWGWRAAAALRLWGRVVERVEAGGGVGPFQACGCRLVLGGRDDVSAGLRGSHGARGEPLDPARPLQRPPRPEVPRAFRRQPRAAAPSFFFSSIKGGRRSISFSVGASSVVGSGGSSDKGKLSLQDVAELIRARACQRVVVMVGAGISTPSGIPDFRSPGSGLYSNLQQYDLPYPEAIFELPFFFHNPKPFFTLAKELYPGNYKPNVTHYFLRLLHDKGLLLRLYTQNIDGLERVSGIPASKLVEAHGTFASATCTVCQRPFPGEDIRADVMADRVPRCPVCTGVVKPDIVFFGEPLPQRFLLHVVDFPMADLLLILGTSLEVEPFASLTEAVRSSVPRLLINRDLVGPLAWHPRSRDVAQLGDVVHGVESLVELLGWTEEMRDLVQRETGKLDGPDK
# [3] = molecular target: T1, NAD-dependent protein deacetylase sirtuin-2; experiment: Inhibition of recombinant human SIRT2 defatty-acylase activity using SFP3 as substrate measured at 5 mins interval for 60 mins in presence of NAD+ by fluorescence assay
# [4] = molecular target: T1, NAD-dependent protein deacetylase sirtuin-2; experiment: Inhibition of recombinant human SIRT2 demyristoylase activity using p53(Myr)-AMC as substrate measured after 3 hrs in presence of NAD+ and trypsin by fluorescence assay
# [5] = molecular target: T3, NAD-dependent protein deacetylase sirtuin-1 (Homo sapiens, UniProt Q96EB6); experiment: Inhibition of recombinant human C-terminal His6-tagged SIRT1 (Met1 to Ser747 residues) defatty-acylase activity expressed in Escherichia coli using SFP3 as substrate measured at 5 mins interval for 60 mins in presence of NAD+ by fluorescence assay
# T3 sequence (Q96EB6 whole entry): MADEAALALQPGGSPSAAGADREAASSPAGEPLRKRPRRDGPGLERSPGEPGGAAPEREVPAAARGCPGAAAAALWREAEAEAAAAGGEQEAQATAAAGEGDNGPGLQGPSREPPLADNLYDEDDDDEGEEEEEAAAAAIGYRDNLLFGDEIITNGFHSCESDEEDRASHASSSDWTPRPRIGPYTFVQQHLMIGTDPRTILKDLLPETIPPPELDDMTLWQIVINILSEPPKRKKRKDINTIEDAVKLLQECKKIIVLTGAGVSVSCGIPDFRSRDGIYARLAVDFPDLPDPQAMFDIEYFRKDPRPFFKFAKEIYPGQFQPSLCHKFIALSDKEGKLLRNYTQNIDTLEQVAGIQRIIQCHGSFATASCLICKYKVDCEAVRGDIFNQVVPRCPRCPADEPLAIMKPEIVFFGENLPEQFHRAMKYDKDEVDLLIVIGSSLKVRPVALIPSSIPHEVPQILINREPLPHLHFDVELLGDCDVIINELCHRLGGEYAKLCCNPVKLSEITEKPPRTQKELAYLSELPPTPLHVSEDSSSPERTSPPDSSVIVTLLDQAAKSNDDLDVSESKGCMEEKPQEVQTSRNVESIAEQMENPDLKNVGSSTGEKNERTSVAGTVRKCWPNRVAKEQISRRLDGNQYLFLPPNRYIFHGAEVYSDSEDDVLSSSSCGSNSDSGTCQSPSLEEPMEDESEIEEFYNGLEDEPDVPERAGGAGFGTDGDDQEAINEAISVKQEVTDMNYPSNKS
# [6] = molecular target: T1, NAD-dependent protein deacetylase sirtuin-2; experiment: Inhibition of recombinant human SIRT2 deacylation activity using Fluor de Lys Sirt2 as substrate measured at 5 mins interval for 30 mins in presence of NAD+ by fluorescence assay
# [7] = molecular target: T1, NAD-dependent protein deacetylase sirtuin-2; experiment: Drug metabolism assessed as recombinant human SIRT2-mediated deacylation by measuring dabcyl-PH formation at 20 uM measured up to 4 hrs in presence of NAD+ by HPLC analysis; assay type: ADME; method in brief: as §1
# [8] = molecular target: T3, NAD-dependent protein deacetylase sirtuin-1; experiment: Inhibition of recombinant human C-terminal His6-tagged SIRT1 (Met1 to Ser747 residues) demyristoylase activity expressed in Escherichia coli using p53(Myr)-AMC as substrate measured after 3 hrs in presence of NAD+ and trypsin by fluorescence assay
# Method in brief: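 SIRT1 at 14 nM final with 50 μM p53(Myr)-AMC and 500 μM NAD⁺ in Tris-HCl pH 8.0/NaCl/DTT/Triton buffer, 0.5% DMSO, 3 h at room temperature. Trypsin (100 nM final) plus nicotinamide (1 mM final) then added. Fluorescence Ex 355/Em 460 nm read every 5 min for 20 min at 37 °C. n = 3.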
# [9] = molecular target: T2, NAD-dependent protein deacetylase sirtuin-3, mitochondrial; experiment: Inhibition of recombinant human SIRT3 (118 to 399 residues) demyristoylase activity expressed in Escherichia coli using p53(Myr)-AMC as substrate measured after 3 hrs in presence of NAD+ and trypsin by fluorescence assay
# SIRT2 = experiment: Stability of the compound in SIRT assay buffer assessed as parent compound remaining at 20 uM measured after 4 hrs in presence of recombinant human SIRT2 and NAD+ by HPLC analysis; assay type: physicochemical; settings: read-out: Stability; method in brief: as §1
# [10] = molecular target: NAD-dependent protein deacylase sirtuin-6 (Homo sapiens, UniProt Q8N6T7); experiment: Inhibition of recombinant human N-terminal polyhis-tagged SIRT6 (1 to 355 residues) defatty-acylase activity expressed in Escherichia coli using SFP3 as substrate measured at 5 mins interval for 60 mins in presence of NAD+ by fluorescence assay
# Method in brief: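 SIRT6 at 48 nM final with 2.5 μM SFP3 and 500 μM NAD⁺ in Tris-HCl pH 8.0 buffer with 150 mM NaCl, 1 mM DTT, 0.05% Triton X-100, final 0.2% DMSO. Enzyme added last. Fluorescence Ex 485/Em 535 nm read every 5 min for 60 min at 37 °C.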
# NAD-dependent protein deacylase sirtuin-6, sequence (Q8N6T7 whole entry, the tested form may be a part): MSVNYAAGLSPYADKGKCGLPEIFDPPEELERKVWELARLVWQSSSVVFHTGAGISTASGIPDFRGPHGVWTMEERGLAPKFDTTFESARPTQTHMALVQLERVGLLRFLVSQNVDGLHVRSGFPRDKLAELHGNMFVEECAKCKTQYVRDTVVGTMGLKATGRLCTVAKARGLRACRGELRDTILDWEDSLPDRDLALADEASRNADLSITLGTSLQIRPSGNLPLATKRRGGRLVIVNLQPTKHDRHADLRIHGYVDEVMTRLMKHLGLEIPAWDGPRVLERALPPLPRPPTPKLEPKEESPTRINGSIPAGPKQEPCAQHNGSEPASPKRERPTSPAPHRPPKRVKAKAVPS
Drug metabolism [1],IC50 [2] [nM],IC50 [3] [nM],IC50 [4] [nM],IC50 [5] [nM],IC50 [6] [nM],Drug metabolism [7],IC50 [8] [nM],IC50 [9] [nM],"remaining at 4 h, 20 µM (SIRT2) [%]",IC50 [10] [nM],Structure (SMILES)
Metabolite_Detected,770,430,1600,> 2000,1600,,,,,,CC[C@H](C)[C@H](NC(=O)[C@H](CCCNC(=N)N)NC(C)=O)C(=O)N[C@@H](CCCCNC(=O)c1ccc(/N=N/c2ccc(N(C)C)cc2)cc1)C(=O)N[C@@H](CCCNC(=N)N)C(=O)N[C@@H](Cc1ccc(O)cc1)C(N)=O (Ac-RIK(X2)RY-NH2)
,1500,300,> 2000,1700,1100,Metabolite_Detected,,,,,CC[C@H](C)[C@H](NC(=O)[C@H](CCCNC(=N)N)NC(C)=O)C(=O)N[C@@H](CCCCNC(=O)CCc1ccc(/N=N/c2ccc(N(C)C)cc2)cc1)C(=O)N[C@@H](CCCNC(=N)N)C(=O)N[C@@H](Cc1ccc(O)cc1)C(N)=O (Ac-RIK(X3)RY-NH2)
,110,36,130,400,170,,98,330,> 99,,CC[C@H](C)[C@H](NC(=O)[C@H](CCCNC(=N)N)NC(C)=O)C(=O)N[C@@H](CCCCNC(=O)Cc1ccc(/N=N/c2ccc(N(C)C)cc2)cc1)C(=O)N[C@@H](CCCNC(=N)N)C(=O)N[C@@H](Cc1ccc(O)cc1)C(N)=O (Ac-RIK(X4)RY-NH2)
,180,68,190,1100,260,,140,480,,,CC[C@H](C)[C@H](NC(=O)[C@H](CCCNC(=N)N)NC(C)=O)C(=O)N[C@@H](CCCCNC(=O)Cc1ccc(/N=N/c2ccc(N(CC)CC)cc2)cc1)C(=O)N[C@@H](CCCNC(=N)N)C(=O)N[C@@H](Cc1ccc(O)cc1)C(N)=O (Ac-RIK(X5)RY-NH2)
,46,22,44,330,110,,26,130,,250,CCCCCCCCCCCCCC(=S)NCCCC[C@H](NC(=O)[C@@H](NC(=O)[C@H](CCCNC(=N)N)NC(C)=O)[C@@H](C)CC)C(=O)N[C@@H](CCCNC(=N)N)C(=O)N[C@@H](Cc1ccc(O)cc1)C(N)=O (Ac-RI[Lys(thiomyristoyl)]RY-NH2)
,> 2000,1500,> 2000,> 2000,580,,,,,,CC[C@H](C)[C@H](NC(=O)[C@@H](NC(=O)[C@H](CCCCNC(=O)Cc1ccc(/N=N/c2ccccc2)cc1)NC(=O)[C@H](CC(=O)O)NC(=O)[C@H](CO)NC(C)=O)[C@@H](C)O)C(N)=O (Ac-SDK(Phenylacetyl(4-E-phenylazo))TI-NH2)
,> 2000,> 2000,> 2000,> 2000,1200,,,,,,CC[C@H](C)[C@H](NC(=O)[C@@H](NC(=O)[C@H](CCCCNC(=O)c1ccc(/N=N/c2ccc(N(C)C)cc2)cc1)NC(=O)[C@H](CC(=O)O)NC(=O)[C@H](CO)NC(C)=O)[C@@H](C)O)C(N)=O (Ac-SDK(X2)TI-NH2)
,,120,520,1400,120,,430,,,,CC[C@H](C)[C@H](NC(=O)[C@H](CCCCNC(=O)Cc1ccc(/N=N/c2ccccc2)cc1)NC(=O)[C@@H](NC(C)=O)C(C)C)C(=O)N[C@@H](CCCCN)C(=O)N[C@@H](CCCCN)C(N)=O (Ac-VK(Phenylacetyl(4-E-phenylazo))IKK-NH2)
